Activity calls are given as the source filed them. No cut-off for these calls is given here.
How the values were obtained:
A549 = assay: Cytotoxicity against human A549 cells after 72 hrs by sulforhodamine B assay; type: functional, cell-based; details: for IC50: A549, 72 h
In short: (§1)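 Antiproliferative test on MCF-7 human breast adenocarcinoma and A-549 human lung carcinoma cells. SN38 (7-ethyl-10-hydroxycamptothecin) served as positive control. IC50 is the concentration giving 50% inhibition of cell growth, calculated by a literature procedure.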

MCF7 = assay: Cytotoxicity against human MCF7 cells after 72 hrs by sulforhodamine B assay; type: functional, cell-based; details: for IC50: MCF7, 72 h; in short: as §1

Row | SMILES | IC50 (A549) | IC50 (MCF7) | Activity (A549) | Activity (MCF7)
1 | CC[C@@H]1CN(C)[C@@H]2Cc3c([nH]c4ccccc34)[C@H](c3ccc4c5c([nH]c4c3)[C@]3(C(=O)OC)C[C@H]4C[C@H](CC)[C@@H]3N(CC5)C4)C[C@H]1[C@H]2C(=O)OC | > 10 µM | 5.4 µM |  | 
2 | C/C=C1/CN2CC[C@@H]1/C(=C\[C@@H]1C[C@@H]3[C@H](CC)CN(C)[C@H](Cc4c1[nH]c1ccccc41)[C@@H]3C(=O)OC)c1[nH]c3ccccc3c1C2 | 8.1 µM | 0.8 µM |  | 
3 | CCc1c2c(nc3ccc(O)cc13)-c1cc3c(c(=O)n1C2)COC(=O)[C@]3(O)CC [7-ETHYL-10-HYDROXYCAMPTOTHECIN] | 0.2 µM | < 0.0001 µM |  | 
4 | C=C1c2[nH]c3ccccc3c2CN2CC[C@H]1/C(=C\C)C2 |  |  | inactive | inactive
5 | CC[C@@H]1CN(C)[C@@H]2Cc3c([nH]c4ccccc34)[C@H](c3ccc4c(c3)N=C3[C@@H]5C[C@H]6C[C@H](CC)[C@@H]5N(CC[C@@]34O)C6)C[C@H]1[C@H]2C(=O)OC | > 10 µM | 1.3 µM |  | 
6 | CC[C@H]1[C@@H]2CCN3CC[C@@]4(C(=C2C(=O)OC)Nc2ccccc24)[C@@H]13 |  |  | inactive | inactive
7 | CCC1C[C@@H]2C[C@@]3(C(=O)OC)C4=Nc5ccccc5[C@@]4(O)CCN([C@@H]13)[C@H]2CC(C)=O (stereo partly specified) |  |  | inactive | inactive
8 | C/C=C1/CN2CC[C@@H]1[C@@]1(C[C@H]3C[C@@H]4/C(=C\Cc5c3n1c1ccccc51)C(=O)N(C)C[C@@H]4CC)c1[nH]c3ccccc3c1C2 | 7.5 µM | > 10 µM |  | 
9 | CC[C@H]1CN2CCc3cc(OC)c(OC)cc3[C@@H]2C[C@@H]1C[C@H]1NCCc2c1[nH]c1ccccc21 | 0.09 µM | 0.002 µM |  | 
10 | C/C=C1/CN2CC[C@@H]1/C(=C\[C@@H]1C[C@@H]3/C(=C\C)CN(C)[C@H](Cc4c1[nH]c1ccccc41)[C@@H]3C(=O)OC)c1[nH]c3ccccc3c1C2 | 4 µM | 1.3 µM |  | 
11 | C/C=C1/C[N+]2(C)[C@@H]3Cc4c([nH]c5ccccc45)[C@]2(c2ccc4c5c([nH]c4c2)[C@@H]2C[C@H]4C[C@H](CC)[C@@H]2N(CC5)C4)C[C@H]1[C@H]3C(=O)OC | 3.2 µM | 1.3 µM |  | 
12 | C/C=C1/C[N+]2(C)[C@@H]3Cc4c([nH]c5ccccc45)[C@]2(c2ccc4c5c([nH]c4c2)[C@]2(C(=O)OC)C[C@H]4C[C@H](CC)[C@@H]2N(CC5)C4)C[C@H]1[C@H]3C(=O)OC | 1.2 µM | 7.3 µM |  | 
13 | CC[C@@H]1CN(C)[C@@H]2Cc3c([nH]c4ccccc34)[C@H](c3ccc4c5c([nH]c4c3)[C@]3(C(=O)OC)C[C@H]4C[C@H](CC)[C@@H]3N(CC5)[C@H]4CC(C)=O)C[C@H]1[C@H]2C(=O)OC | 1.2 µM | 1.3 µM |  | 

Reference: ChEMBL document CHEMBL4196181, “Flabellipparicine, a Flabelliformide-Apparicine-Type Bisindole Alkaloid from Tabernaemontana divaricata” (J Nat Prod, 2018)
